One block for each molecule: values may come before it.
Assays:
[1] = biological target: T1, Neutrophil elastase (Homo sapiens) (UniProt P08246)
T1 sequence (whole entry): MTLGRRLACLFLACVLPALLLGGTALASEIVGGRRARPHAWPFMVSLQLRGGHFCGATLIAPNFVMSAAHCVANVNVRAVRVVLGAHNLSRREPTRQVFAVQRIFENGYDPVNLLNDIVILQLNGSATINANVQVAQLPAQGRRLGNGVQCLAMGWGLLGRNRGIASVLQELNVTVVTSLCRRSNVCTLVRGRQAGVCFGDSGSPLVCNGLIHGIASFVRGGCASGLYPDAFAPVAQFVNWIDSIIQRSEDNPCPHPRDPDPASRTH

[2] = test system: Cricetinae gen. sp.; experiment: Compound was evaluated in vivo for inhibition of HLE-induced hemorrhage in hamster lung at 200 microg, 2 hr after administration prior to HLE; type: functional, Cricetulus griseus
Summary of the method: (§1)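 Hamster duration protocol: 200 μg/animal given intratracheally 60, 120, 180 or 240 min before IT HLE instillation; hemorrhage scored after 3 h as hemoglobin (414 nm) in saline lung lavage, relative to vehicle-treated animals; three animals per point. T50 taken as time at which 50% inhibition is still obtained.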

[3] = test system: Cricetinae gen. sp.; experiment: Compound was evaluated in vivo for inhibition of HLE-induced hemorrhage in hamster lung at 200 microg, 1 hr after administration prior to HLE; type: functional, Cricetulus griseus
Summary of the method: as §1

[4] = test system: Cricetinae gen. sp.; experiment: Compound was evaluated in vivo for inhibition of HLE-induced hemorrhage in hamster lung at 200 microg, 3h after administration prior to HLE; type: functional, Cricetulus griseus
Summary of the method: as §1

[5] = Half-life value of the compound.; type: ADME
Summary of the method: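 Chemical stability: compound dissolved at 1 mg/mL in 0.5 M MOPS, pH 8.0, held at 25 °C in capped vial; aliquots quenched in 2% aqueous TFA and analysed by reverse-phase HPLC over one to two half-lives. Peak areas fit to first-order decay F(t)=A/2^(t/t1/2) to give t1/2.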

[6] = test system: Cricetinae gen. sp.; experiment: Compound was evaluated in vivo for inhibition of HLE-induced hemorrhage in hamster lung at 10microg, 30 min after administration prior to HLE; type: functional, Cricetulus griseus
Summary of the method: (§2)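 Hamster, intratracheal dosing of compound (per animal) 30 min before IT instillation of 50 μg HLE (50 units in Experimental); hemorrhage read 3 h later: lungs lavaged with saline, hemoglobin in lavage measured at 414 nm. Percent inhibition from drug-treated vs vehicle-treated hemorrhage; three animals per dose and time. Titration at 100, 30, 10, 3 μg/animal gives ED50.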

[7] = test system: Cricetinae gen. sp.; experiment: Compound was evaluated in vivo for inhibition of HLE-induced hemorrhage in hamster lung at 100 microg, 30 min after administration prior to HLE; type: functional, Cricetulus griseus
Summary of the method: as §2

[8] = test system: Cricetinae gen. sp.; experiment: Compound was evaluated in vivo for inhibition of HLE-induced hemorrhage in hamster lung at 30microg, 30 min after administration prior to HLE; type: functional, Cricetulus griseus
Summary of the method: as §2

[9] = test system: Cricetinae gen. sp.; experiment: Compound was evaluated in vivo for inhibition of HLE-induced hemorrhage in hamster lung at 200 microg, 4 hr after administration prior to HLE; type: functional, Cricetulus griseus
Summary of the method: as §1

[10] = test system: Cricetinae gen. sp.; experiment: Compound was evaluated in vivo for inhibition of HLE-induced hemorrhage in hamster lung at 200 microg 4 hr after administration prior to HLE; type: functional, Cricetulus griseus
Summary of the method: as §1

[11] = test system: Cricetinae gen. sp.; experiment: Compound was evaluated in vivo for inhibition of HLE-induced hemorrhage in hamster lung at 200 microg 3h after administration prior to HLE; type: functional, Cricetulus griseus
Summary of the method: as §1

[12] = test system: Cricetinae gen. sp.; experiment: Compound was evaluated in vivo for inhibition of HLE-induced hemorrhage in hamster lung at 200 microg 1 hr after administration prior to HLE; type: functional, Cricetulus griseus
Summary of the method: as §1

[13] = test system: Cricetinae gen. sp.; experiment: Compound was evaluated in vivo for inhibition of HLE-induced hemorrhage in hamster lung at 200 microg 2 hr after administration prior to HLE; type: functional, Cricetulus griseus
Summary of the method: as §1

[14] = test system: Cricetinae gen. sp.; experiment: Compound was evaluated in vivo for inhibition of HLE-induced hemorrhage in hamster lung at 100 microg, 30 min after administration; type: functional, Cricetulus griseus
Summary of the method: as §2

[15] = test system: Cricetinae gen. sp.; experiment: Compound was evaluated in vivo for inhibition of HLE-induced hemorrhage in hamster lung at 30 ug 30 min after administration prior to HLE; type: functional, Cricetulus griseus
Summary of the method: as §2

[16] = test system: Cricetinae gen. sp.; experiment: Compound was evaluated in vivo for inhibition of HLE-induced hemorrhage in hamster lung at 10 ug 30 min after administration prior to HLE; type: functional, Cricetulus griseus
Summary of the method: as §2

[17] = test system: Cricetinae gen. sp.; experiment: Compound was evaluated in vivo for inhibition of HLE-induced hemorrhage in hamster lung at 100 microg 30 min after administration prior to HLE; type: functional, Cricetulus griseus
Summary of the method: as §2

[18] = test system: Cricetinae gen. sp.; experiment: Compound was evaluated in vivo for inhibition of HLE-induced hemorrhage in hamster lung at 400 microg, 30 min after administration; type: functional, Cricetulus griseus
[19] = biological target: T2, Neutrophil elastase (Homo sapiens, UniProt P08246); experiment: In vitro inhibitory activity against human leukocyte elastase
T2 sequence (P08246 whole entry): T1 sequence (whole entry)

[20] = test system: Cricetinae gen. sp.; experiment: Compound was evaluated in vivo for inhibition of HLE-induced hemorrhage in hamster lung at 3 ug 30 min after administration prior to HLE; type: functional, Cricetulus griseus
Summary of the method: as §2

[21] = test system: Cricetinae gen. sp.; experiment: Compound was evaluated in vivo for inhibition of HLE-induced hemorrhage in hamster lung at 100 microg 5 min after administration; type: functional, Cricetulus griseus

- k obs / 1 [1]: 12000 M⁻¹ s⁻¹
Structure (SMILES): CO[C@H]1C(=O)N2C(C(=O)N3CCC(O)C3)=C(COC(C)=O)CS(=O)(=O)[C@H]12 (stereo partly specified)

- k obs / 1 [1]: 100 M⁻¹ s⁻¹
Structure (SMILES): CC[C@H]1C(=O)N2C(C(=O)N(C)CC(=O)O)=C(COC(=O)c3ccc(C(=O)O)cc3)CS(=O)(=O)[C@H]12
- Inhibition [2]: 59%
- Inhibition [3]: 84%
- Inhibition [4]: 57%

- half-life [5]: > 50 h
- k obs / 1 [1]: 30 M⁻¹ s⁻¹
Structure (SMILES): CC[C@H]1C(=O)N2C(C(=O)N(C)CC(=O)O)=C(COC(C)=O)CS(=O)(=O)[C@H]12

- k obs / 1 [1]: 600 M⁻¹ s⁻¹
Structure (SMILES): CO[C@H]1C(=O)N2C(C(=O)N(C)CC(=O)O)=C(COC(=O)NCc3ccccc3)CS(=O)(=O)[C@H]12
- Inhibition [6]: 27%
- Inhibition [7]: 91%
- Inhibition [8]: 93%

- k obs / 1 [1]: 600 M⁻¹ s⁻¹
Structure (SMILES): CO[C@H]1C(=O)N2C(C(=O)N(C)CC(=O)O)=C(COC(=O)c3ccccc3)CS(=O)(=O)[C@H]12
- Inhibition [2]: 58%
- Inhibition [3]: 88%
- Inhibition [7]: 87%
- Inhibition [9]: 5%
- Inhibition [4]: 38%
- Inhibition [8]: 58%

- half-life [5]: 24 h
- k obs / 1 [1]: 500 M⁻¹ s⁻¹
Structure (SMILES): CO[C@H]1C(=O)N2C(C(=O)N(C)CCC(=O)O)=C(COC(C)=O)CS(=O)(=O)[C@H]12
- Inhibition [10]: 33%
- Inhibition [11]: -1%
- Inhibition [12]: 80%
- Inhibition [13]: 39%

- k obs / 1 [1]: 8600 M⁻¹ s⁻¹
Structure (SMILES): CO[C@H]1C(=O)N2C(C(=O)N(C)Cc3ccc(C(=O)O)cc3)=C(COC(C)=O)CS(=O)(=O)[C@H]12
- Inhibition [14]: 65%

- k obs / 1 [1]: 1900 M⁻¹ s⁻¹
Structure (SMILES): CO[C@H]1C(=O)N2C(C(=O)N3CCC(C(=O)O)C3)=C(COC(C)=O)CS(=O)(=O)[C@H]12 (stereo partly specified)

- k obs / 1 [1]: 19300 M⁻¹ s⁻¹
Structure (SMILES): CO[C@H]1C(=O)N2C(C(=O)N(C)CC(=O)OC(C)(C)C)=C(CSc3nc(=O)c(=O)[nH]n3C)CS(=O)(=O)[C@H]12
- Inhibition [2]: 84%
- Inhibition [15]: 94%
- Inhibition [16]: 65%
- Inhibition [12]: 89%
- Inhibition [17]: 98%
- Inhibition [4]: 38%

- k obs / 1 [1]: 2200 M⁻¹ s⁻¹
Structure (SMILES): CO[C@H]1C(=O)N2C(C(=O)NC(C)(C)C)=C(COC(C)=O)CS(=O)(=O)[C@H]12
- Inhibition [18]: -5%

- k obs / 1 [1]: 20500 M⁻¹ s⁻¹
Structure (SMILES): CO[C@H]1C(=O)N2C(C(=O)N(C)CC(=O)OC(C)(C)C)=C(CSc3nnnn3CC(=O)O)CS(=O)(=O)[C@H]12
- Inhibition [15]: 59%
- Inhibition [16]: 20%
- Inhibition [17]: 91%

- k obs / 1 [1]: 1000 M⁻¹ s⁻¹
Structure (SMILES): CO[C@H]1C(=O)N2C(C(=O)N(C)CCC(=O)O)=C(CSc3nc(=O)c(=O)[nH]n3C)CS(=O)(=O)[C@H]12
- Inhibition [10]: -23%
- Inhibition [15]: 74%
- Inhibition [11]: 46%
- Inhibition [16]: 45%
- Inhibition [12]: 95%
- Inhibition [17]: 96%
- Inhibition [13]: 87%

- Ki [19]: 250 nM
- half-life [5]: 46 h
Structure (SMILES): CO[C@H]1C(=O)N2C(C(=O)N3CCCC3C(=O)O)=C(CSc3nc(=O)c(=O)[nH]n3C)CS(=O)(=O)[C@H]12 (stereo partly specified)
- Inhibition [15]: 86%
- Inhibition [20]: 61%
- Inhibition [16]: 80%
- Inhibition [17]: 100%

- half-life [5]: 5 h
Structure (SMILES): CO[C@H]1C(=O)N2C(C(=O)OCc3ccc(C(=O)O)cc3)=C(COC(C)=O)CS(=O)(=O)[C@H]12
- Inhibition [21]: 98%

From ChEMBL document CHEMBL1125311, “Inhibition of human leukocyte elastase. 4. Selection of a substituted cephalosporin (L-658,758) as a topical aerosol” (J Med Chem, 1992)
